Experimental data reported in ChEMBL document CHEMBL1255294, “Genetic and biochemical characterization of OXA-63, a new class D beta-lactamase from Brachyspira pilosicoli BM4442” (Antimicrob Agents Chemother, 2008).
Converted amounts (≈) assume the structure as drawn.

Key:
[1] = Activity of beta-lactamase FUS1 assessed as compound hydrolysis by spectrophotometry
[2] = Ratio of Kcat to Km for beta-lactamase FUS1 assessed as compound hydrolysis by spectrophotometry
[3] = Activity of beta-lactamase FUS1 assessed as compound hydrolysis by spectrophotometry relative to benzyl-penicillin; parameters: scale not given: the % may be the effect or the level left
Brachyspira pilosicoli [4] = experiment: Antimicrobial activity against Brachyspira pilosicoli 80.10 without producing beta-lactamase OXA-63 by disc diffusion method; assay type: functional
How it was run: (§1)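 Disk diffusion was done on Mueller-Hinton agar supplemented with 5% sheep blood, following Comité de l'Antibiogramme de la Société Française de Microbiologie standards. Plates were incubated in an anaerobic jar at 37°C for 3 days.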

Brachyspira pilosicoli [5] = experiment: Antimicrobial activity against beta-lactamase OXA-63 producing Brachyspira pilosicoli isolate BM4442 isolated from feces of patient with diarrhea by disc diffusion method; assay type: functional; how it was run: as §1
Escherichia coli [6] = experiment: Antimicrobial activity against Escherichia coli JM83 without producing beta-lactamase OXA-63 after 3 days by Etest; assay type: functional
Escherichia coli [7] = experiment: Antimicrobial activity against Escherichia coli JM83 harboring beta-lactamase OXA-63 after 3 days by Etest; assay type: functional
How it was run: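 MICs for E. coli JM83 transformants were read by Etest on Mueller-Hinton agar. Transformants were selected on BHI agar with ampicillin 50 µg/ml and kanamycin 40 µg/ml.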

Class D beta-lactamase = target: T1, Class D beta-lactamase (Brachyspira pilosicoli, UniProt Q50H31); experiment: Inhibition of Brachyspira pilosicoli beta-lactamase OXA-63 expressed in Escherichia coli BL21 (DE3) assessed as reduction in nitrocefin hydrolysis by spectrophotometry relative to oxacillin
T1 sequence (Q50H31 whole entry): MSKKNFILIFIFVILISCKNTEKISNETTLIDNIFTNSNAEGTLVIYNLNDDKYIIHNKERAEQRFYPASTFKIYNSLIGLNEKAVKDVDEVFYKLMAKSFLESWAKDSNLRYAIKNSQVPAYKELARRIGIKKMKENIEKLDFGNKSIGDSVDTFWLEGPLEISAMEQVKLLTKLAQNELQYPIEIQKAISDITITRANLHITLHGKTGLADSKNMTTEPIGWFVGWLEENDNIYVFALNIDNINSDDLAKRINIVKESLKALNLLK
How it was run: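 C-terminal His6-tagged OXA-63 was expressed in E. coli BL21(DE3)pLys with 0.5 mM IPTG for 4 h at 28°C and purified by nickel affinity. Enzyme (50 to 150 nM) was preincubated with inhibitor for 30 min at 25°C in 100 mM sodium phosphate, pH 7.0. 100 µM nitrocefin was then added, and initial hydrolysis rates were read spectrophotometrically. IC50 was the concentration halving the rate.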

[8] = target: T2, Class D beta-lactamase (Brachyspira pilosicoli) (UniProt Q50H31); experiment: Activity of Brachyspira pilosicoli beta-lactamase OXA-63 expressed in Escherichia coli BL21 (DE3) assessed as compound hydrolysis by spectrophotometry relative to oxacillin; parameters: scale not given: the % may be the effect or the level left
T2 sequence (whole entry): T1 sequence (Q50H31 whole entry)

[9] = substrate: CC(=O)OCC1=C(C(=O)O)N2C(=O)[C@@H](NC(=O)Cc3cccs3)[C@H]2SC1; experiment: (§2) Activity of Brachyspira pilosicoli beta-lactamase OXA-63 expressed in Escherichia coli BL21 (DE3) assessed as compound hydrolysis by spectrophotometry
[10] = substrate: CC1(C)S[C@@H]2[C@H](NC(=O)C(C(=O)O)c3ccccc3)C(=O)N2[C@H]1C(=O)O; experiment: as §2
[11] = substrate: CC1(C)S[C@@H]2[C@H](NC(=O)Cc3ccccc3)C(=O)N2[C@H]1C(=O)O; experiment: as §2
[12] = substrate: CC1(C)S[C@@H]2[C@H](NC(=O)[C@H](N)c3ccccc3)C(=O)N2[C@H]1C(=O)O; experiment: as §2
[13] = substrate: CCN1CCN(C(=O)N[C@@H](C(=O)N[C@@H]2C(=O)N3[C@@H]2SC(C)(C)[C@@H]3C(=O)O)c2ccccc2)C(=O)C1=O; experiment: as §2
[14] = substrate: CO/N=C(\C(=O)N[C@@H]1C(=O)N2C(C(=O)O)=C(COC(N)=O)CS[C@H]12)c1ccco1; experiment: as §2
[15] = substrate: Cc1onc(-c2ccccc2)c1C(=O)N[C@@H]1C(=O)N2[C@@H]1SC(C)(C)[C@@H]2C(=O)O; experiment: as §2
[16] = substrate: CC1(C)S[C@@H]2[C@H](NC(=O)C(C(=O)O)c3ccccc3)C(=O)N2[C@H]1C(=O)O; experiment: (§3) Ratio of Kcat to Km for Brachyspira pilosicoli beta-lactamase OXA-63 expressed in Escherichia coli BL21 (DE3) assessed as compound hydrolysis by spectrophotometry
[17] = substrate: CC1(C)S[C@@H]2[C@H](NC(=O)Cc3ccccc3)C(=O)N2[C@H]1C(=O)O; experiment: as §3
[18] = substrate: CC1(C)S[C@@H]2[C@H](NC(=O)[C@H](N)c3ccccc3)C(=O)N2[C@H]1C(=O)O; experiment: as §3
[19] = substrate: CCN1CCN(C(=O)N[C@@H](C(=O)N[C@@H]2C(=O)N3[C@@H]2SC(C)(C)[C@@H]3C(=O)O)c2ccccc2)C(=O)C1=O; experiment: as §3
[20] = substrate: Cc1onc(-c2ccccc2)c1C(=O)N[C@@H]1C(=O)N2[C@@H]1SC(C)(C)[C@@H]2C(=O)O; experiment: as §3

CC(=O)OCC1=C(C(=O)O)N2C(=O)[C@@H](NC(=O)Cc3cccs3)[C@H]2SC1
Km [1]: 47 µM
kcat [1]: 4.1 s⁻¹
kcat/Km [2]: 8.7 ×10⁵ /M/s
Activity [3]: 0.1%

CC1(C)S[C@@H]2[C@H](NC(=O)[C@H](N)c3ccc(O)cc3)C(=O)N2[C@H]1C(=O)O [AMOXICILLIN]
MIC (Brachyspira pilosicoli [4]): 0.047 µg/mL (≈ 0.129 µM)
MIC (Brachyspira pilosicoli [5]): 1.5 µg/mL (≈ 4.1 µM)
MIC (Escherichia coli [6]): 6 µg/mL (≈ 16.4 µM)
MIC (Escherichia coli [7]): 256 µg/mL (≈ 701 µM)

CC(C)(O/N=C(\C(=O)N[C@@H]1C(=O)N2C(C(=O)[O-])=C(C[n+]3ccccc3)CS[C@H]12)c1csc(N)n1)C(=O)O [CEFTAZIDIME]
MIC (Brachyspira pilosicoli [4]): 4 µg/mL (≈ 7.32 µM)
MIC (Brachyspira pilosicoli [5]): 4 µg/mL (≈ 7.32 µM)
MIC (Escherichia coli [6]): 0.5 µg/mL (≈ 0.915 µM)
MIC (Escherichia coli [7]): 0.5 µg/mL (≈ 0.915 µM)

O=C(O)[C@H]1/C(=C/CO)O[C@@H]2CC(=O)N21 [CLAVULANIC ACID]
IC50 (Class D beta-lactamase): 2000 nM

C[C@H]1[C@H](NC(=O)/C(=N\OC(C)(C)C(=O)O)c2csc(N)n2)C(=O)N1S(=O)(=O)O [AZTREONAM]
MIC (Brachyspira pilosicoli [4]): 1 µg/mL (≈ 2.3 µM)
MIC (Brachyspira pilosicoli [5]): 1 µg/mL (≈ 2.3 µM)
MIC (Escherichia coli [6]): 0.19 µg/mL (≈ 0.436 µM)
MIC (Escherichia coli [7]): 0.19 µg/mL (≈ 0.436 µM)

C[C@@H](O)[C@H]1C(=O)N2C(C(=O)O)=C(SCCNC=N)C[C@H]12 [IMIPENEM ANHYDROUS]
MIC (Brachyspira pilosicoli [4]): < 4 µg/mL
MIC (Brachyspira pilosicoli [5]): < 4 µg/mL
MIC (Escherichia coli [6]): < 4 µg/mL
MIC (Escherichia coli [7]): 4 µg/mL (≈ 13.4 µM)

CC1(C)S[C@@H]2[C@H](NC(=O)[C@H](N)c3ccccc3)C(=O)N2[C@H]1C(=O)O
Km [1]: 76 µM
kcat [1]: 45 s⁻¹
kcat/Km [2]: 5.7 ×10⁵ /M/s
Activity [8]: 15%
Activity [3]: 0.7%

CC1(C)S[C@@H]2[C@H](NC(=O)Cc3ccccc3)C(=O)N2[C@H]1C(=O)O [PENICILLIN G]
MIC (Brachyspira pilosicoli [4]): 0.023 µg/mL (≈ 0.0688 µM)
MIC (Brachyspira pilosicoli [5]): 2 µg/mL (≈ 5.98 µM)
MIC (Escherichia coli [6]): 24 µg/mL (≈ 71.8 µM)
MIC (Escherichia coli [7]): 256 µg/mL (≈ 766 µM)
Km [1]: 10 µM
kcat [1]: 830 s⁻¹
kcat/Km [2]: 8.3 ×10⁷ /M/s
Activity [8]: 25.5%

CC1(C)[C@H](C(=O)O)N2C(=O)C[C@H]2S1(=O)=O [SULBACTAM]
IC50 (Class D beta-lactamase): 12000 nM

CCN1CCN(C(=O)N[C@@H](C(=O)N[C@@H]2C(=O)N3[C@@H]2SC(C)(C)[C@@H]3C(=O)O)c2ccccc2)C(=O)C1=O [PIPERACILLIN]
MIC (Brachyspira pilosicoli [4]): 0.016 µg/mL (≈ 0.0309 µM)
MIC (Brachyspira pilosicoli [5]): 48 µg/mL (≈ 92.7 µM)
MIC (Escherichia coli [6]): 1.5 µg/mL (≈ 2.9 µM)
MIC (Escherichia coli [7]): 96 µg/mL (≈ 185 µM)
Activity [8]: 6.5%

C[C@]1(Cn2ccnn2)[C@H](C(=O)O)N2C(=O)C[C@H]2S1(=O)=O [TAZOBACTAM]
IC50 (Class D beta-lactamase): 160 nM

CO/N=C(\C(=O)N[C@@H]1C(=O)N2C(C(=O)O)=C(COC(N)=O)CS[C@H]12)c1ccco1
Km [1]: > 400 µM
kcat [1]: > 1.8 s⁻¹
kcat/Km [2]: 4.5 ×10⁵ /M/s
Activity [3]: 0.005%

Cc1onc(-c2ccccc2)c1C(=O)N[C@@H]1C(=O)N2[C@@H]1SC(C)(C)[C@@H]2C(=O)O [OXACILLIN]
MIC (Brachyspira pilosicoli [4]): 0.125 µg/mL (≈ 0.311 µM)
MIC (Brachyspira pilosicoli [5]): > 256 µg/mL
Km [1]: 36 µM
kcat [1]: 780 s⁻¹
kcat/Km [2]: 2.1 ×10⁷ /M/s
Activity [3]: 25%

C[C@@H](O)[C@H]1C(=O)N2C(C(=O)O)=C(S[C@@H]3CN[C@H](C(=O)N(C)C)C3)[C@H](C)[C@H]12 [MEROPENEM]
MIC (Brachyspira pilosicoli [4]): 0.032 µg/mL (≈ 0.0834 µM)
MIC (Brachyspira pilosicoli [5]): 0.032 µg/mL (≈ 0.0834 µM)
MIC (Escherichia coli [6]): 0.032 µg/mL (≈ 0.0834 µM)
MIC (Escherichia coli [7]): 0.016 µg/mL (≈ 0.0417 µM)

CO/N=C(\C(=O)N[C@@H]1C(=O)N2C(C(=O)O)=C(COC(C)=O)CS[C@H]12)c1csc(N)n1 [CEFOTAXIME]
MIC (Brachyspira pilosicoli [4]): < 0.016 µg/mL
MIC (Brachyspira pilosicoli [5]): 0.032 µg/mL (≈ 0.0703 µM)
MIC (Escherichia coli [6]): 0.064 µg/mL (≈ 0.141 µM)
MIC (Escherichia coli [7]): 0.064 µg/mL (≈ 0.141 µM)

B1: Class D beta-lactamase (Brachyspira pilosicoli), Q50H31 (protein)
chain: T1 sequence (Q50H31 whole entry)
kcat [9]: Not Active
Km [10]: 17 µM
kcat [10]: 1.1 s⁻¹
Km [11]: 19 µM
kcat [11]: 4.9 s⁻¹
Km [12]: 43 µM
kcat [12]: 6.6 s⁻¹
Km [13]: 33 µM
kcat [13]: 2.1 s⁻¹
kcat [14]: Not Active
Km [15]: 115 µM
kcat [15]: 113 s⁻¹
kcat/Km [16]: 6.5 ×10⁴ /M/s
kcat/Km [17]: 2.5 ×10⁵ /M/s
kcat/Km [18]: 1.5 ×10⁵ /M/s
kcat/Km [19]: 6.4 ×10⁴ /M/s
kcat/Km [20]: 9.8 ×10⁵ /M/s
